Reference: publication PMC8733272 (iScience, 2021)
Positions count from the first letter of the chain named. Entries after “also recorded” stand apart in the source; their conditions may differ.

Columns and labels:
[1] = molecular target: T1, N-terminally tagged W403A-Parkin (Homo sapiens, UniProt O60260, W403A); assay: In vitro ubiquitin vinyl sulfone; type: biochemical; settings: 3 μM pUb, 1 h
T1 sequence (O60260 1-465 W403A): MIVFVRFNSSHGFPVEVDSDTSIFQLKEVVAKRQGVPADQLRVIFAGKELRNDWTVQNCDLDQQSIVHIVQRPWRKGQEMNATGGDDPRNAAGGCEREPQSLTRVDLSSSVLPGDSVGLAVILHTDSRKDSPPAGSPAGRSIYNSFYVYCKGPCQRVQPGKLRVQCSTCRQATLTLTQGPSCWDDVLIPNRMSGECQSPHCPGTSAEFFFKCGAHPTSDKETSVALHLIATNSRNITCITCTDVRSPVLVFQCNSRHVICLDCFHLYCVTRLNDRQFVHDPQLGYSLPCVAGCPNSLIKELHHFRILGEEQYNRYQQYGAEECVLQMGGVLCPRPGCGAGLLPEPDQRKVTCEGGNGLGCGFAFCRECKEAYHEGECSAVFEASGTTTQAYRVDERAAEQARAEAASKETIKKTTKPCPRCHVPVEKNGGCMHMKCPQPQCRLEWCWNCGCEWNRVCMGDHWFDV
Method in brief: (§1)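 Tagged Parkin (WT or W403A), 2 μM, incubated with 10 μM Ub-VS and 3 μM pUb. Test compound at 0, 0.09, 0.27, 0.8, 2.5, 7.4, 22.2, 66.7 and 200 μM. Buffer: 50 mM HEPES, 150 mM NaCl, 1 mM TCEP, pH 8.0. Final DMSO 2% (v/v).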

[2] = molecular target: T2, N-terminally tagged WT-Parkin (Homo sapiens, UniProt O60260); assay: In vitro ubiquitin vinyl sulfone; type: biochemical; settings: 3 μM pUb, 2 h
T2 sequence (O60260 1-465): T1 sequence (O60260 1-465 W403A) with A403W
Method in brief: as §1

[3] = tested on: GFP-Parkin expressing HeLa cells; assay: Parkin translocation assay; type: cell-based
Method in brief: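 HeLa cells stably expressing GFP-Parkin (lentiviral, blasticidin-selected, FACS-sorted for matched GFP) were seeded at 1.6×10^4 cells/well and recovered 24 h. Nuclei were Hoechst-stained 30 min. Cells were pre-treated 1 h with test compound, then given 20 μM CCCP. Live imaging every 10 min for 3 h at 20x, 37°C, 5% CO2, with 9 fields in each of 4 replicate wells.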

[4] = molecular target: T3, WT-Parkin (substrate His-Miro1 186-591) (Homo sapiens, UniProt O60260); assay: Miro1 ubiquitination assay by Western blot; type: biochemical; settings: His-Miro1 (186-591) substrate
T3 sequence (O60260 1-465): T1 sequence (O60260 1-465 W403A) with A403W
Method in brief: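 Run as the TR-FRET reaction with untagged WT-Parkin. Test compound was pre-incubated 30 min with E1, E2, Parkin and His-Miro1 186-591 (250 nM final); the 2X mix held 40 nM E1, 800 nM E2 and 100 nM Parkin. After 20 min the reaction was stopped in SDS sample buffer, then run on 4–12% bis-tris SDS-PAGE, PVDF transfer and IR-dye secondary imaging.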

pParkin = molecular target: T4, pParkin (Homo sapiens, UniProt O60260); assay: TR-FRET autoubiquitination assay with phospho-Parkin without pUb; type: biochemical; settings: TR-FRET ratio, no pUb
T4 sequence (O60260 1-465): T1 sequence (O60260 1-465 W403A) with A403W

[5] = molecular target: T5, N-terminally tagged C431S-Parkin (Homo sapiens, UniProt O60260, C431S); assay: In vitro ubiquitin vinyl sulfone; type: biochemical; settings: 200 μM compound, range of pUb concentrations
T5 sequence (O60260 1-465 C431S): T1 sequence (O60260 1-465 W403A) with A403W, C431S

[6] = tested on: SH-SY5Y cells expressing the MitoQC construct; assay: MitoQC mitophagy assay; type: cell-based; settings: 1 h pre-incubation, Antimycin + Oligomycin
Method in brief: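 SH-SY5Y cells carrying MitoQC were seeded at 1.6×10^4 cells/well on attachment factor and recovered 72 h. Cells were pre-treated 1 h with test compound, then given 5 μM Antimycin + 10 μM Oligomycin or DMSO for 8 h unless stated otherwise. Fixed in 2% PFA on ice 30 min, DAPI-stained, and imaged at 64x (25 fields, 4 replicate wells). mCherry puncta (mitolysosomes) were counted.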

WT-Parkin = molecular target: T6, WT-Parkin (Homo sapiens, UniProt O60260); assay: Parkin autoubiquitination by Western blot; type: biochemical; settings: 5 min reaction at 37°C
T6 sequence (O60260 1-465): T1 sequence (O60260 1-465 W403A) with A403W
Method in brief: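 Untagged WT-Parkin was pre-incubated 30 min at 37°C with E1, E2 and test compound; the 2X mix held 40 nM E1, 800 nM E2 and 100 nM Parkin. Then 2X substrate mix was added (760 nM fluorescein-Ub, 50 μM ubiquitin, 10 μM pUb, 2 mM ATP) in HEPES pH 7.4 buffer with 1% DMSO, in 40 μL. Stopped after 5 min with SDS sample buffer; polyubiquitin smears were read by Western blot.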

[7] = molecular target: Human MDR1 efflux transporter (MDCK-MDR1 cells) (Homo sapiens, UniProt P08183); assay: MDCK-MDR1 bidirectional permeability / efflux; type: in vitro ADME; settings: average of inward and outward permeability
Human MDR1 efflux transporter (MDCK-MDR1 cells), sequence (P08183 whole entry): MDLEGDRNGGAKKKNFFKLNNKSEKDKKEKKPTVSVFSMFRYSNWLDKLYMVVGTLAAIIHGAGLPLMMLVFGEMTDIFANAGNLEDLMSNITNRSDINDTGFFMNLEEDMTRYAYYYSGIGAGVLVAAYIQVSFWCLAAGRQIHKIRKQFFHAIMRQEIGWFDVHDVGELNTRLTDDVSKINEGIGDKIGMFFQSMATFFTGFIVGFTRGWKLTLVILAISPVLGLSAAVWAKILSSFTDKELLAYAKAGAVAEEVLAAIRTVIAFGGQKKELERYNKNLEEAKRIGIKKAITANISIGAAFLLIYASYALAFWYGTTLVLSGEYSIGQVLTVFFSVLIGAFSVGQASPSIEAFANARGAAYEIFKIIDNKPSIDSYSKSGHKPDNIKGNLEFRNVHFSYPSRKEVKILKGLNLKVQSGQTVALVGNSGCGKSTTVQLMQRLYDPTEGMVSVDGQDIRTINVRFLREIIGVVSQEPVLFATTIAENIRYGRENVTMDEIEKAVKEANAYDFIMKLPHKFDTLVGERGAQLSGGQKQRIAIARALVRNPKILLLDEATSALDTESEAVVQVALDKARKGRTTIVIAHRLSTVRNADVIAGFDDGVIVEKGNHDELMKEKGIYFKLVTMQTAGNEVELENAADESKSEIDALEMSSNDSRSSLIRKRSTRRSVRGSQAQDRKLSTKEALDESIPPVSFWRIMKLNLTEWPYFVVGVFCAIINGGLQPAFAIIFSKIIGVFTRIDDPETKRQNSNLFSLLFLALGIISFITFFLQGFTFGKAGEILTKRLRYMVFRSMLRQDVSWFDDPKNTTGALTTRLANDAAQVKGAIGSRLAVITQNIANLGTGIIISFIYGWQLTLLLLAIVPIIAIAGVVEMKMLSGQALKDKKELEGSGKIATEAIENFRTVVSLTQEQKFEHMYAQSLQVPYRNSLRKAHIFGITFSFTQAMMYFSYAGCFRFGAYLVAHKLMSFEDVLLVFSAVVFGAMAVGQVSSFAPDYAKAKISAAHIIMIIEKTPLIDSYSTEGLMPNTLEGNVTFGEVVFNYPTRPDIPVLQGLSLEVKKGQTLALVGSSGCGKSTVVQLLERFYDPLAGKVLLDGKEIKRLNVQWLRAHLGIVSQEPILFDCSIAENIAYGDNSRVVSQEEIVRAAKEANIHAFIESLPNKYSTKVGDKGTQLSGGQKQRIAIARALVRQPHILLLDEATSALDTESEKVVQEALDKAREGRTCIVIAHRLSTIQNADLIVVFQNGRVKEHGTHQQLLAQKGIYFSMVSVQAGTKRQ
Method in brief: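 MDCK-MDR1 cells were seeded at 0.28×10^6 cells/mL on the apical side of transwell inserts and grown 7 days, with two media changes. Monolayers were rinsed in HBSS/1% HEPES pH 7.4. 1 μM test compound was added to the donor side (A>B and B>A); receivers held buffer with 1% BSA. Plates were shaken 2 h at 37°C. Donor was sampled at 0 and 120 min, receiver at 2 h, and quenched with acetonitrile plus internal standard for LC-MS/MS. Post-assay TEER had to exceed 430 ohm∗cm2. Papp = (dQ/dt)(1/C0)(1/A); ER = Papp B>A / Papp A>B.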

In the case of CO[C@H](C(=O)N1Cc2c(-c3ccc(C(=O)N4CCCc5ccccc54)cc3)cnn2C[C@H]1C(C)C)c1cnn(C)c1 (single isomer, unassigned) [BIO-2007817], the “Ub-VS charging of W403A-Parkin” value [1] is reported as “further stimulated exposure of the active-site C431”, the “Ub-VS charging of WT-Parkin” value ([2]; no E1, E2 or ATP) is reported as “induced the appearance of slower-migrating Parkin species in a concentration-dependent manner” and the “concentration above which maximal efficacy is approached in Ub-VS charging” value ([2]; WT-Parkin) is reported as “above 20 μM”. The “effect on Parkin translocation rate in the presence of valspodar” value ([3]; HeLa cells with and without valspodar (MDR1 inhibitor)) was “No change in Parkin translocation rate”, the “effect on rate of Parkin translocation to mitochondria” value ([3]; eGFP-WT-Parkin HeLa, 1 h pretreatment, then CCCP) was “did not significantly change the rate of translocation of Parkin; also recorded: not able to promote Parkin translocation to depolarized mitochondria in HeLa cells” and the “Miro1 ubiquitination by Western blot” value [4] was “able to induce the appearance of monoubiquitinated forms of Miro1”. For the same compound, the “activation of phospho-Parkin in the absence of pUb” value (pParkin) was “can act as an agonist for activated phospho-Parkin even in the absence of pUb”, the “Ub-VS charging of C431S-Parkin” value [5] was “not responsive; also recorded: no activity” and the “effect on mitophagy, MitoQC” value [6] was “nor promote mitophagy in MitoQC SH-SY5Y cell lines”. For the same compound, the “Parkin autoubiquitination by Western blot” value (WT-Parkin) was “stimulated Parkin autoubiquitination as measured by Western blots in a concentration-dependent manner” and the “MDR1-MDCK avg (average of Papp AB/BA)” value [7] was 19.8 ×10⁻⁶ cm/s.
